From ChEMBL document CHEMBL4014261, “Design, Synthesis, and Antimicrobial Evaluation of a Novel Bone-Targeting Bisphosphonate-Ciprofloxacin Conjugate for the Treatment of Osteomyelitis Biofilms” (J Med Chem, 2017) come the findings set out here.

In brackets after ≈: the same amount, converted by molar mass. Activity calls are given as the source filed them. The rule behind the calls is not given here.

One data set deals with Pseudomonas aeruginosa. Briefly: Bactericidal activity against Pseudomonas aeruginosa ATCC 15442 biofilm using polystyrene as substrate assessed as reduction in colony forming units at 0.24 to 125 ug/ml after 24 hrs. The format is functional. Put shortly: (§1)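 Biofilms were started from a 1 McFarland suspension, allowed to adhere 4 h at 37 °C on HA discs or polystyrene well bottoms, then rinsed. They were exposed 24 h at 37 °C to TSB containing 0.24–125 mg/L compound. Cells were detached in 0.5% saponin by 1 min vortexing, serially diluted and plated on Columbia (S. aureus) or MacConkey (P. aeruginosa) agar, 37 °C, 24 h. Read-out was mean CFU/mm² ± SEM; HA area was measured by X-ray tomography.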

In data set [1] the test system is Staphylococcus aureus. Briefly: Antibacterial activity against methicillin-sensitive Staphylococcus aureus isolate 1 planktonic cells after 24 hrs by microdilution assay. The class given is functional. Particulars: isolate 1, 24 h. Put shortly: (§2)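 Planktonic cells at 1 × 10^5 CFU/mL were exposed to compound, and A580 was read at 0 h and after 24 h at 37 °C with shaking. Controls were medium plus microbes, with 1% (v/v) DMSO where the solvent was used. Relative cell number was calculated against the control. Results were confirmed by subculture in fresh medium (48 h, 37 °C) and plating. Conjugate concentrations were expressed as parent-antibiotic equivalents.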
A general note: Broth dilution looks for growth in wells or tubes with falling amounts of substance.

In data set [2] the test system is Staphylococcus aureus. Briefly: Antibiofilm activity against Staphylococcus aureus ATCC 6538 assessed as CFU counts at 400 ug/mL pretreated with HA for 24 hrs followed by organism inoculation measured after 24 hrs (reference value: 4.5 x 10^10CFU). The class given is functional.
Data set [3] has as its system Staphylococcus aureus. The experiment in a line: Bactericidal activity against methicillin-sensitive Staphylococcus aureus ATCC 6538 planktonic cells assessed as reduction in bacterial growth at 31.25 ug/ml up to 1 hr by time kill assay relative to control. Also on record: scale not given: the % may be the effect or the level left. The format is functional. The method in brief: (§3)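 Time-kill per CLSI on planktonic cultures, set up as the microdilution assay: 1 × 10^5 CFU/mL, 37 °C with shaking. A580 is read at 0, 1, 2, 4, 8, 16 and 24 h, and growth is expressed relative to untreated medium + microbes control. Concentrations are parent-antibiotic equivalents.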

Data set [4] has as its system Staphylococcus aureus. Briefly: Ratio of MIC50 for methicillin-sensitive Staphylococcus aureus ATCC 6538 planktonic cells at pH 5 to MIC50 for methicillin-sensitive Staphylococcus aureus ATCC 6538 planktonic cells at pH 7.4. The format is functional. Put shortly:
(§4)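 Planktonic ATCC 6538 was tested by microdilution in medium adjusted to pH 5 or pH 7.4 with KOH or HCl, with pH checked by universal indicator. MIC50 was determined at each pH.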

For data set [5], the system named is Staphylococcus aureus. Briefly: Bactericidal activity against Staphylococcus aureus ATCC 6538 biofilm using polystyrene as substrate assessed as reduction in colony forming units after 24 hrs. The format is functional. Put shortly:
as §1

Data set [6] has as its system Rattus norvegicus. Briefly: Toxicity in jawbone peri-implant osteomyelitis Sprague-Dawley rat model infected with Aggregatibacter actinomycetemcomitans assessed as signs of gross tolerability issue at 0.1 to 10 mg/kg, ip single dose measured after 1 week post pharmacotherapy. As to conditions: in vivo, 168 h. The class given is organism-based. Put shortly: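 Rats carried two *Aa* (D7S-1) biofilm-coated miniature titanium implants (10^9 CFU) in the palatal bone, one on each side. Dosing began one week after surgery: a single intraperitoneal injection under anesthesia, in sterile physiological saline, with 2 rats per group. Injection-site reactions and gross tolerability were observed during therapy. Animals were euthanized one week after pharmacotherapy.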

The test system of data set [7] is Rattus norvegicus. The experiment in a line: Toxicity in jawbone peri-implant osteomyelitis Sprague-Dawley rat model infected with Aggregatibacter actinomycetemcomitans assessed as cutaneous injection-site reactions at 0.1 to 10 mg/kg, ip single dose measured after 1 week post pharmacotherapy. The format is organism-based. Particulars: in vivo, 168 h. Put shortly: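 Rats bearing infected palatal implants received i.p. dosing in sterile saline. They were observed during therapy for cutaneous injection-site reactions, inflammation and gross tolerability issues, and were euthanized one week after pharmacotherapy.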

Data set [8] relates to Staphylococcus aureus. Briefly: Potency index, ratio of ciprofloxacin bactericidal concentration to compound bactericidal concentration for Staphylococcus aureus ATCC 6538. The class given is functional.
For data set [9], the system named is Staphylococcus aureus. The experiment in a line: Antibiofilm activity against Staphylococcus aureus ATCC 6538 assessed as CFU counts at 50 ug/mL pretreated with HA for 24 hrs followed by organism inoculation measured after 24 hrs (reference value: 4.5 x 10^10CFU). The class given is functional. The method in brief:
(§5)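 HA discs were soaked 24 h at 37 °C in 2 mL compound solution, with DMSO or phosphate-buffer controls, then rinsed 3× with sterile water. Discs were inoculated with 2 mL of 0.5 McFarland S. aureus ATCC 6538 for biofilm formation. Biofilm CFU were counted after 24 h growth.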

For data set [10], the system named is Staphylococcus aureus. The experiment in a line: Bactericidal activity against Staphylococcus aureus ATCC 6538 biofilm using hydroxyapatite as substrate assessed as reduction in colony forming units after 24 hrs. The class given is functional. Put shortly: as §1
The subject of data set [11] is Staphylococcus aureus. The experiment in a line: Antibiofilm activity against Staphylococcus aureus ATCC 6538 assessed as reduction in bacterial adherence to HA at 0.24 to 7.8 ug/ml pretreated with HA for 24 hrs followed by organism inoculation measured after 24 hrs. The format is functional. The method in brief: (§6)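 HA spherules (final 10 mg/mL) in TSB were preincubated 24 h at 37 °C with shaking with compound (final 0.12–250 mg/L), then pelleted and the supernatant discarded. They were inoculated with 1 mL S. aureus at 10^5 CFU/mL. A580 was read at 0 and 24 h (37 °C, shaking) against controls without spherules and spherules without compound; spherules were also plated for CFU.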

Data set [12] concerns Staphylococcus aureus. Briefly: Antibacterial activity against methicillin-sensitive Staphylococcus aureus ATCC 6538 planktonic cells at pH 5 after 24 hrs by microdilution method. Particulars: ATCC 6538, 24 h. The format is functional. Put shortly:
as §4

Data set [13] has as its system Staphylococcus aureus. The experiment in a line: Bactericidal activity against methicillin-resistant Staphylococcus aureus MR4-CIPS planktonic cells assessed as reduction in bacterial growth at 7.8 ug/ml after 2 hrs by time kill assay. The class given is functional. Put shortly:
as §3

In data set [14] the test system is Aggregatibacter actinomycetemcomitans. The experiment in a line: Antibiofilm activity against Aggregatibacter actinomycetemcomitans infected in jawbone peri-implant osteomyelitis Sprague-Dawley rat model assessed as reduction in bacterial count in bone at 10 mg/kg, ip single dose measured after 1 week post pharmacotherapy. The class given is functional. Also on record: scale not given: the % may be the effect or the level left. The method in brief: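 Rats carried two titanium implants each, preinoculated with A. actinomycetemcomitans D7S-1 biofilm (10^9 CFU), placed bilaterally in palatal bone. One week after surgery, randomized groups received i.p. doses in sterile saline; the negative control was endotoxin-free saline. One week after treatment, 1 cm² peri-implant tissue and bone were homogenized in 0.5% saponin, serially diluted 10-fold and spread-plated on modified TSB (37 °C, 5% CO2, 48 h). Read-out was CFU/g and mean log10 reduction; analysts were blinded.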

Data set [15] relates to Staphylococcus aureus. The experiment in a line: Antibiofilm activity against Staphylococcus aureus ATCC 6538 assessed as reduction in bacterial adherence to HA at 15.6 to 250 ug/ml pretreated with HA for 24 hrs followed by organism inoculation measured after 24 hrs. The class given is functional. The method in brief: as §6
The test system of data set [16] is Staphylococcus aureus. Briefly: Antibiofilm activity against Staphylococcus aureus ATCC 6538 assessed as CFU counts at 25 ug/mL pretreated with HA for 24 hrs followed by organism inoculation measured after 24 hrs (reference value: 4.5 x 10^10CFU). The class given is functional. Put shortly:
as §5

Data set [17] relates to Staphylococcus aureus. The experiment in a line: Antibacterial activity against methicillin-sensitive Staphylococcus aureus ATCC 6538 planktonic cells after 24 hrs by microdilution assay. The class given is functional. As to conditions: ATCC 6538, 24 h. Put shortly: as §2

For orientation: MIC means the least concentration at which growth counts as inhibited. For orientation: MIC50 means an inhibitory concentration at the 50% level, which refers to growth in some studies and to a panel of isolates in others. Usually MIC90 stands for the lowest concentration that inhibits either 90% of growth or 90% of the strains tested, depending on the study. With `O=C(O)c1cn(C2CC2)c2cc(N3CCN(C(=O)Oc4ccc(CC(P(=O)(O)O)P(=O)(O)O)cc4)CC3)c(F)cc2c1=O`, the outcome in the data set with Pseudomonas aeruginosa was inactive. In addition, the minimal inhibitory concentration (MIC) in the data set with Staphylococcus aureus [1] is 3.9 µg/mL (≈ 6.1 µM); with Staphylococcus aureus [17], 31.2 µg/mL (≈ 48.8 µM). In addition, the outcome with Staphylococcus aureus [2], in the data set on Staphylococcus aureus [9], in the data set with Staphylococcus aureus [11], with Staphylococcus aureus [13], in the data set on Staphylococcus aureus [15] and in the data set on Staphylococcus aureus [16] was Active. Further, the Activity in the data set with Staphylococcus aureus [3] is 100%; in the data set on Rattus norvegicus [6], “Non-Toxic”; in the data set with Rattus norvegicus [7], “Non-Toxic”; in [14] it was 99%. The values for the Ratio in the data set on Staphylococcus aureus [4] and with Staphylococcus aureus [8] were 0.5 and 20, respectively. Moreover, the MBIC50 in the data set with Staphylococcus aureus [5] is 15.6 to 31.2 µg/mL; in the data set on Staphylococcus aureus [10], 16 µg/mL. For the same molecule, the MBIC90 with Staphylococcus aureus [10] is 100 µg/mL. The same molecule showed an MIC50 in the data set on Staphylococcus aureus [12] of 7.81 µg/mL (≈ 12.2 µM). The MIC90 in the data set on Staphylococcus aureus [12] is 31.2 µg/mL (≈ 48.9 µM).
